Data: ChEMBL document CHEMBL4330087, “Synthesis, antimicrobial activity, attenuation of aminoglycoside resistance in MRSA, and ribosomal A-site binding of pyrene-neomycin conjugates” (Eur J Med Chem, 2019)
In brackets after ≈: the same amount, converted by molar mass. Activity calls are given as the source filed them. The rule behind the calls is not given here.

Columns and labels:
[1] = organism: Homo sapiens; test: Displacement of F-NEO from human mitochondrial rRNA-A site C1410U mutant after 10 to 20 mins by fluorescence assay relative to NEO; parameters: concentration or dose not given beside the values
Procedure, shortened: (§1)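 100 nM F-NEO:A-site complex in 10 mM HEPES, 50 mM NaCl, 0.04 mM EDTA, pH 7.0, mixed with ligand and incubated 10-20 min at room temperature. Fluorescence read at ex 485/em 525 nm, in duplicate. Percent binding was computed from the intensities of ligand-treated complex, complex without ligand, and complex with neomycin.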

[2] = Inhibition of AAC(2')-1c (unknown origin)
[3] = test system: Escherichia coli; test: Antibacterial activity against NEO-sensitive Escherichia coli ATCC 25922 at 6.25 uM after 15 to 20 hrs by CLSI protocol based microdilution assay relative to control; type: functional
Procedure, shortened: (§2)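 Single-concentration screen at 6.25 μM against exponential-phase cultures, in duplicate, with NEO as reference. Enterococcus was grown in BHI broth, M. smegmatis in TS broth with 0.05% Tween 80, and all other strains in TS broth. The 1% DMSO water vehicle was added to broth (background) and culture (growth control). Incubation was 37 °C, humidified, 15-20 h. Result is percent growth inhibition.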

[4] = test system: Escherichia coli; test: Antibacterial activity against NEO-sensitive Escherichia coli harboring TolC mutant at 6.25 uM after 15 to 20 hrs by CLSI protocol based microdilution assay relative to control; type: functional
Procedure, shortened: (§3)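 Exponential-phase cultures were exposed to 6.25 μM compound in duplicate with neomycin as reference, at 37 °C in a humidified incubator for 15-20 h. Broth and culture controls received sterile water with 1% DMSO. Percent growth inhibition was calculated against the growth and background controls.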

[5] = Inhibition of AAC(6')-1e (unknown origin)
[6] = Inhibition of Eis (unknown origin)
[7] = organism: Homo sapiens; test: Displacement of F-NEO from human mitochondrial rRNA-A site A1490G mutant after 10 to 20 mins by fluorescence assay relative to NEO; procedure, shortened: as §1
[8] = test system: Staphylococcus aureus; test: Antibacterial activity against methicillin-resistant Staphylococcus aureus SU-5 at 6.25 uM after 15 to 20 hrs by CLSI protocol based microdilution assay relative to control; type: functional; procedure, shortened: as §3
[9] = Inhibition of APH(2\")-1a (unknown origin)
[10] = test system: Staphylococcus aureus; test: Antibacterial activity against NEO-sensitive Staphylococcus aureus 25923 at 6.25 uM after 15 to 20 hrs by CLSI protocol based microdilution assay relative to control; type: functional; procedure, shortened: as §2
[11] = test system: Ribosomal RNA A-site; test: Displacement of F-NEO from Escherichia coli rRNA-A site after 10 to 20 mins by fluorescence assay; type: nucleic-acid assay
Procedure, shortened: (§4)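 A 100 nM F-NEO:A-site RNA complex in 10 mM HEPES, 50 mM NaCl, 0.04 mM EDTA, pH 7.0 was titrated with 2-fold dilutions of ligand from 20 to 0.009 μM, or from 60 or 40 μM for weaker ligands. Incubated 10-20 min at room temperature, fluorescence read at ex 485/em 525 nm. IC50 from dose-response curve fit.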

[12] = test system: Staphylococcus aureus; test: Antibacterial activity against NEO-sensitive Staphylococcus aureus C1 after 15 to 20 hrs by CLSI protocol based microdilution assay; type: functional
Procedure, shortened: (§5)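 CLSI broth microdilution MIC in triplicate on exponential-phase cells, ~3×10^5 cells per mL in cation-adjusted Mueller-Hinton broth. Compound was added from 10× stocks in 10% DMSO as serial 2-fold dilutions, final 50 to 0.78 μM. Plates were incubated at 37 °C, humidified, 15-20 h. Growth was read as absorbance at 595 nm, and percent inhibition was averaged over triplicates.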

[13] = test system: Staphylococcus aureus; test: Antibacterial activity against methicillin-resistant Staphylococcus aureus 33591 at 6.25 uM after 15 to 20 hrs by CLSI protocol based microdilution assay relative to control; type: functional; procedure, shortened: as §3
[14] = test system: Staphylococcus aureus; test: Antibacterial activity against NEO-sensitive Staphylococcus aureus NRS77 after 15 to 20 hrs by CLSI protocol based microdilution assay; type: functional; procedure, shortened: as §5
[15] = biological target: Ribosomal RNA A-site; test: Displacement of F-NEO from human cytosolic rRNA-A site after 10 to 20 mins by fluorescence assay; type: nucleic-acid assay; procedure, shortened: as §4
[16] = Displacement of F-NEO from human mitochondrial rRNA-A site C1410U mutant after 10 to 20 mins by fluorescence assay; procedure, shortened: as §4
[17] = test system: Staphylococcus aureus; test: Antibacterial activity against methicillin-resistant Staphylococcus aureus A960649 at 6.25 uM after 15 to 20 hrs by CLSI protocol based microdilution assay relative to control; type: functional; procedure, shortened: as §3
[18] = test system: Ribosomal RNA A-site; test: Displacement of F-NEO from Escherichia coli rRNA-A site after 10 to 20 mins by fluorescence assay relative to NEO; type: nucleic-acid assay; parameters: concentration or dose not given beside the values; procedure, shortened: as §1
[19] = test system: Listeria monocytogenes; test: Antibacterial activity against NEO-sensitive Listeria monocytogenes ATCC 19115 at 6.25 uM after 15 to 20 hrs by CLSI protocol based microdilution assay relative to control; type: functional; procedure, shortened: as §2
[20] = test system: Staphylococcus aureus; test: Antibacterial activity against NEO-sensitive Staphylococcus aureus harboring NorA mutant at 6.25 uM after 15 to 20 hrs by CLSI protocol based microdilution assay relative to control; type: functional; procedure, shortened: as §3
[21] = test system: Mycolicibacterium smegmatis; test: Antibacterial activity against NEO-sensitive Mycobacterium smegmatis at 6.25 uM after 15 to 20 hrs by CLSI protocol based microdilution assay relative to control; type: functional; procedure, shortened: as §2
[22] = biological target: Ribosomal RNA A-site; test: Displacement of F-NEO from human mitochondrial rRNA-A site after 10 to 20 mins by fluorescence assay; type: nucleic-acid assay; procedure, shortened: as §4
[23] = Antibacterial activity against NEO-sensitive Enterobacter cloacae 13047 at 6.25 uM after 15 to 20 hrs by CLSI protocol based microdilution assay relative to control; type: functional, Enterobacter cloacae subsp. cloacae, ATCC 13047; procedure, shortened: as §2
[24] = test system: Pseudomonas aeruginosa; test: Antibacterial activity against NEO-resistant Pseudomonas aeruginosa 27853 at 6.25 uM after 15 to 20 hrs by CLSI protocol based microdilution assay relative to control; type: functional; procedure, shortened: as §3
[25] = test system: Streptococcus pyogenes; test: Antibacterial activity against NEO-resistant Streptococcus pyogenes C203 at 6.25 uM after 15 to 20 hrs by CLSI protocol based microdilution assay relative to control; type: functional; procedure, shortened: as §3
[26] = test system: Staphylococcus aureus; test: Antibacterial activity against NEO-sensitive Staphylococcus aureus 6538 after 15 to 20 hrs by CLSI protocol based microdilution assay; type: functional; procedure, shortened: as §5
[27] = test system: Enterococcus faecium; test: Antibacterial activity against NEO-intermediate sensitive Enterococcus faecium BM4105-RF at 6.25 uM after 15 to 20 hrs by CLSI protocol based microdilution assay relative to control; type: functional; procedure, shortened: as §2
[28] = Inhibition of APH(3')-1a (unknown origin)
[29] = test system: Klebsiella pneumoniae; test: Antibacterial activity against Klebsiella pneumoniae NR-151410 at 6.25 uM after 15 to 20 hrs by CLSI protocol based microdilution assay relative to control; type: functional; procedure, shortened: as §2
[30] = test system: Acinetobacter baumannii; test: Antibacterial activity against NEO-sensitive Acinetobacter baumannii ATCC 19606 at 6.25 uM after 15 to 20 hrs by CLSI protocol based microdilution assay relative to control; type: functional, ATCC 19606 = CIP 70.34 = JCM 6841; procedure, shortened: as §2
[31] = test system: Staphylococcus epidermidis; test: Antibacterial activity against NEO-sensitive Staphylococcus epidermidis 12384 at 6.25 uM after 15 to 20 hrs by CLSI protocol based microdilution assay relative to control; type: functional; procedure, shortened: as §2
[32] = test system: Staphylococcus aureus; test: Antibacterial activity against NEO-sensitive Staphylococcus aureus C2 after 15 to 20 hrs by CLSI protocol based microdilution assay; type: functional; procedure, shortened: as §5
[33] = test system: Ribosomal RNA A-site; test: Displacement of F-NEO from human cytosolic rRNA-A site after 10 to 20 mins by fluorescence assay relative to NEO; type: nucleic-acid assay; parameters: concentration or dose not given beside the values; procedure, shortened: as §1
[34] = Inhibition of AAC(3)-4 (unknown origin)
[35] = test system: Klebsiella oxytoca; test: Antibacterial activity against NEO-sensitive Klebsiella oxytoca HM-625 at 6.25 uM after 15 to 20 hrs by CLSI protocol based microdilution assay relative to control; type: functional; procedure, shortened: as §2
[36] = test system: Staphylococcus aureus; test: Antibacterial activity against methicillin-resistant Staphylococcus aureus M0602 at 6.25 uM after 15 to 20 hrs by CLSI protocol based microdilution assay relative to control; type: functional; procedure, shortened: as §3
[37] = test system: Enterococcus faecalis; test: Antibacterial activity against NEO-intermediate sensitive Enterococcus faecalis ATCC 29212 at 6.25 uM after 15 to 20 hrs by CLSI protocol based microdilution assay relative to control; type: functional; procedure, shortened: as §2
[38] = test system: Bacillus anthracis; test: Antibacterial activity against NEO-sensitive Bacillus anthracis BA852 at 6.25 uM after 15 to 20 hrs by CLSI protocol based microdilution assay relative to control; type: functional; procedure, shortened: as §3
[39] = test system: Escherichia coli; test: Antibacterial activity against multidrug-resistant Escherichia coli H4H at 6.25 uM after 15 to 20 hrs by CLSI protocol based microdilution assay relative to control; type: functional; procedure, shortened: as §3
[40] = test system: Ribosomal RNA A-site; test: Displacement of F-NEO from human mitochondrial rRNA-A site after 10 to 20 mins by fluorescence assay relative to NEO; type: nucleic-acid assay; parameters: concentration or dose not given beside the values; procedure, shortened: as §1

For `NC[C@@H]1O[C@H](O[C@H]2[C@@H](O)[C@H](O[C@@H]3[C@@H](O)[C@H](N)C[C@H](N)[C@H]3O[C@H]3O[C@H](CN)[C@@H](O)[C@H](O)[C@H]3N)O[C@@H]2CNC(=O)CCc2ccc3ccc4cccc5ccc2c3c45)[C@H](N)[C@@H](O)[C@@H]1O`, the inhibition [1] was 65%, the inhibition [2] was “Active” and the Activity [3] was 0%. The Activity [4] was “inactive”, the inhibition [5] was “Active” and the inhibition [6] was “Active”. The inhibition [7] was 22%, the Activity [8] was “inactive” and the inhibition [9] was “Active”. For the same compound, the Activity [10] was 15%, the IC50 [11] was 0.31 µM and the MIC [12] was 25 µM (≈ 21.7 µg/mL). It also gave an Activity [13] of 14%, an MIC [14] of over 25 µM and an IC50 [15] of 0.447 µM. The IC50 [16] was 0.332 µM, the Activity [17] was 16% and the inhibition [18] was 33%. For the same compound, the Activity [19] was “inactive”, the Activity [20] was “inactive” and the Activity [21] was 35%. It also gave an IC50 [22] of 0.373 µM, an Activity [23] of 0% and an Activity [24] of 14%. The Activity [25] was “inactive”, the MIC [26] was 12.5 µM (≈ 10.9 µg/mL) and the Activity [27] was 0%. For the same compound, the inhibition [28] was “Active”, the Activity [29] was 13% and the Activity [30] was 10%. The Activity [31] was 10%, the MIC [32] was 25 µM (≈ 21.7 µg/mL) and the inhibition [33] was 39%. For the same compound, the inhibition [34] was “Active”, the Activity [35] was 5% and the Activity [36] was “inactive”. For the same compound, the Activity [37] was 6%, the Activity [38] was “inactive” and the Activity [39] was “inactive”. The inhibition [40] was 47%.
